In ChEMBL document CHEMBL4229372, “Synthesis and anti-mitotic activity of 2,4- or 2,6-disubstituted- and 2,4,6-trisubstituted-2H-pyrazolo[4,3-c]pyridines” (2018):
Active and inactive are the calls of the source. No cut-off for these calls is given here.

Columns and labels:
[1] = tested on: K562; test: Cell cycle arrest in human K562 cells assessed as accumulation at G1 phase at 0.25 uM after 24 hrs by propidium iodide staining-based flow cytometric analysis (reference value: 34.6%); assay type: functional
[2] = tested on: MCF7; test: Cell cycle arrest in human MCF7 cells assessed as accumulation at S phase at 0.25 uM after 24 hrs by propidium iodide staining-based flow cytometric analysis (reference value: 34.1%); assay type: functional
Method in brief: (§1)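 MCF-7 cells in DMEM with 10% FBS and penicillin/streptomycin at 37 °C, 5% CO2. Asynchronous cells were treated 24 h, PBS-washed, trypsinized and quenched with 0.1% trypsin inhibitor. Staining used 5× citrate/IGEPAL/spermine/Tris buffer (pH 7.6) with 50 μg/mL propidium iodide. DNA content was read by 488 nm flow cytometry and cell-cycle phases modelled.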

[3] = tested on: MCF7; test: Cell cycle arrest in human MCF7 cells assessed as accumulation at G2/M phase at 0.25 uM after 24 hrs by propidium iodide staining-based flow cytometric analysis (reference value: 5.3%); assay type: functional; method in brief: as §1
[4] = tested on: MCF7; test: Cell cycle arrest in human MCF7 cells assessed as accumulation at sub G1 phase at 0.25 uM after 24 hrs by propidium iodide staining-based flow cytometric analysis (reference value: 7.1%); assay type: functional; method in brief: as §1
[5] = tested on: K562; test: Cell cycle arrest in human K562 cells assessed as accumulation at sub G1 phase at 0.25 uM after 24 hrs by propidium iodide staining-based flow cytometric analysis (reference value: 15%); assay type: functional
[6] = tested on: K562; test: Cell cycle arrest in human K562 cells assessed as accumulation at G2/M phase at 0.25 uM after 24 hrs by propidium iodide staining-based flow cytometric analysis (reference value: 15%); assay type: functional
[7] = tested on: MCF7; test: Cell cycle arrest in human MCF7 cells assessed as accumulation at G1 phase at 0.25 uM after 24 hrs by propidium iodide staining-based flow cytometric analysis (reference value: 60.7%); assay type: functional; method in brief: as §1
[8] = tested on: K562; test: Cell cycle arrest in human K562 cells assessed as accumulation at S phase at 0.25 uM after 24 hrs by propidium iodide staining-based flow cytometric analysis (reference value: 50.3%); assay type: functional
[9] = tested on: K562; test: Cell cycle arrest in human K562 cells assessed as accumulation at G2/M phase at 10 uM after 24 hrs by propidium iodide staining-based flow cytometric analysis (reference value: 15%); assay type: functional
[10] = tested on: MCF7; test: Cell cycle arrest in human MCF7 cells assessed as accumulation at S phase at 10 uM after 24 hrs by propidium iodide staining-based flow cytometric analysis (reference value: 34.1%); assay type: functional; method in brief: as §1
[11] = tested on: K562; test: Cell cycle arrest in human K562 cells assessed as accumulation at sub G1 phase at 10 uM after 24 hrs by propidium iodide staining-based flow cytometric analysis (reference value: 15%); assay type: functional
[12] = tested on: MCF7; test: Cell cycle arrest in human MCF7 cells assessed as accumulation at G2/M phase at 10 uM after 24 hrs by propidium iodide staining-based flow cytometric analysis (reference value: 5.3%); assay type: functional; method in brief: as §1
[13] = tested on: MCF7; test: Cell cycle arrest in human MCF7 cells assessed as accumulation at sub G1 phase at 10 uM after 24 hrs by propidium iodide staining-based flow cytometric analysis (reference value: 7.1%); assay type: functional; method in brief: as §1
[14] = tested on: K562; test: Cell cycle arrest in human K562 cells assessed as accumulation at S phase at 10 uM after 24 hrs by propidium iodide staining-based flow cytometric analysis (reference value: 50.3%); assay type: functional
[15] = tested on: MCF7; test: Growth inhibition of human MCF7 cells after 72 hrs by Calcein AM dye based fluorescence assay; assay type: functional; conditions: MCF7, 72 h
Method in brief: (§2)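 Cells in DMEM with 10% FBS at 37 °C, 5% CO2, treated in triplicate with six doses for 72 h. Calcein AM was added for 1 h and live-cell fluorescence read at 485/538 nm. GI50 was taken from dose-response curves.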

[16] = tested on: K562; test: Growth inhibition of human K562 cells after 72 hrs by Calcein AM dye based fluorescence assay; assay type: functional; conditions: K562, 72 h; method in brief: as §2
[17] = tested on: MCF7; test: Cell cycle arrest in human MCF7 cells assessed as accumulation at G1 phase at 10 uM after 24 hrs by propidium iodide staining-based flow cytometric analysis (reference value: 60.7%); assay type: functional; method in brief: as §1
[18] = tested on: K562; test: Cell cycle arrest in human K562 cells assessed as accumulation at G1 phase at 10 uM after 24 hrs by propidium iodide staining-based flow cytometric analysis (reference value: 34.6%); assay type: functional
[19] = target: Cyclin-dependent kinase 1 (Homo sapiens) (UniProt P06493); test: Inhibition of CDK1 (unknown origin)
[20] = tested on: K562; test: Cell cycle arrest in human K562 cells assessed as accumulation at G1 phase at 83 nM after 24 hrs by propidium iodide staining-based flow cytometric analysis (reference value: 34.6%); assay type: functional
[21] = tested on: K562; test: Cell cycle arrest in human K562 cells assessed as accumulation at S phase at 83 nM after 24 hrs by propidium iodide staining-based flow cytometric analysis (reference value: 50.3%); assay type: functional
[22] = tested on: MCF7; test: Cell cycle arrest in human MCF7 cells assessed as accumulation at G2/M phase at 83 nM after 24 hrs by propidium iodide staining-based flow cytometric analysis (reference value: 5.3%); assay type: functional; method in brief: as §1
[23] = tested on: MCF7; test: Cell cycle arrest in human MCF7 cells assessed as accumulation at sub G1 phase at 83 nM after 24 hrs by propidium iodide staining-based flow cytometric analysis (reference value: 7.1%); assay type: functional; method in brief: as §1
[24] = tested on: K562; test: Cell cycle arrest in human K562 cells assessed as accumulation at G2/M phase at 83 nM after 24 hrs by propidium iodide staining-based flow cytometric analysis (reference value: 15%); assay type: functional
[25] = tested on: MCF7; test: Cell cycle arrest in human MCF7 cells assessed as accumulation at G1 phase at 83 nM after 24 hrs by propidium iodide staining-based flow cytometric analysis (reference value: 60.7%); assay type: functional; method in brief: as §1
[26] = tested on: K562; test: Cell cycle arrest in human K562 cells assessed as accumulation at G2/M phase assessed as accumulation of histone H3 phosphorylation at serine 10 residues at 40 ng/ml uM after 24 hrs by propidium iodide staining-based flow cytometric analysis (reference value: 2.2%); assay type: functional
[27] = tested on: K562; test: Cell cycle arrest in human K562 cells assessed as accumulation at sub G1 phase at 83 nM after 24 hrs by propidium iodide staining-based flow cytometric analysis (reference value: 15%); assay type: functional
[28] = tested on: MCF7; test: Cell cycle arrest in human MCF7 cells assessed as accumulation at S phase at 83 nM after 24 hrs by propidium iodide staining-based flow cytometric analysis (reference value: 34.1%); assay type: functional; method in brief: as §1

Chain of Cyclin-dependent kinase 1 (Homo sapiens) (P06493 whole entry, looked up): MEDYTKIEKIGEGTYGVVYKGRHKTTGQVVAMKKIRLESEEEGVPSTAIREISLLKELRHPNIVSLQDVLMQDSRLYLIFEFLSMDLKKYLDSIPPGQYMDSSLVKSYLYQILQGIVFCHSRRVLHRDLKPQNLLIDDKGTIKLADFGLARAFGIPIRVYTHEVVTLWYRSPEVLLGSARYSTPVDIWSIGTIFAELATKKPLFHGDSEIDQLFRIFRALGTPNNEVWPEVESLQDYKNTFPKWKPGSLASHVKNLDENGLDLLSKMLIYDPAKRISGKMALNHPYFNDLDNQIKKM

SMILES | GI50 [15] [µM] | GI50 [16] [µM] | inhibition [19] | Activity [9] [%] | Activity [10] [%] | Activity [11] [%] | Activity [12] [%] | Activity [13] [%] | Activity [14] [%] | Activity [17] [%] | Activity [18] [%] | further results
CC(=O)c1c(C)c2cnc(Nc3ccc(N4CCNCC4)cn3)nc2n(C2CCCC2)c1=O [PALBOCICLIB] | – | – | – | – | – | – | – | – | – | – | – | Activity [1]: 54%; Activity [2]: 5.5%; Activity [3]: 4.6%; Activity [4]: 7.5%; Activity [5]: 35%; Activity [6]: 15.9%; Activity [7]: 90%; Activity [8]: 30.1%
CC(C)c1nc(-c2ccccc2)cc2nn(-c3ccccc3)cc12 | 91 | 36.8 | inactive | 18.3 | 30.6 | 21.3 | 6.9 | 6.7 | 46.6 | 62.6 | 35.1 | –
COC(=O)Nc1nc2cc(C(=O)c3cccs3)ccc2[nH]1 [NOCODAZOLE] | – | – | – | – | – | – | – | – | – | – | – | Activity [20]: 3.6%; Activity [21]: 26.8%; Activity [22]: 35.7%; Activity [23]: 32.1%; Activity [24]: 69.7%; Activity [25]: 14.4%; Activity [26]: 33.2%; Activity [27]: 49.4%; Activity [28]: 49.9%
CC(C)c1nccc2nn(-c3ccccc3)cc12 | 98.8 | > 100 | inactive | – | – | – | – | – | – | – | – | –
CCCCc1cc2nn(-c3ccccc3)cc2c(C(C)C)n1 | 33.3 | 12.9 | inactive | 29 | 24.5 | 47.1 | 9.4 | 7.8 | 44.2 | 66.1 | 26.7 | –
c1ccc(-n2cc3cnc(C4CC4)cc3n2)cc1 | 69.3 | 60.5 | inactive | 15.5 | 29.4 | 19.6 | 5.9 | 7.5 | 52.2 | 64.7 | 32.3 | –
Cn1cc2cnc(-c3ccccc3)cc2n1 | > 100 | > 100 | inactive | – | – | – | – | – | – | – | – | –
Cc1nc(-c2ccsc2)cc2nn(-c3ccccc3)cc12 | 22.2 | 10 | inactive | 44.6 | 31.2 | 45.7 | 31.6 | 22.7 | 29.2 | 37.2 | 26.2 | –
c1ccc(-n2cc3cnccc3n2)cc1 | > 100 | > 100 | inactive | – | – | – | – | – | – | – | – | –
Cc1nc(CCO)cc2nn(-c3ccccc3)cc12 | > 100 | > 100 | inactive | – | – | – | – | – | – | – | – | –
Cc1nccc2nn(-c3ccccc3)cc12 | > 100 | > 100 | inactive | – | – | – | – | – | – | – | – | –
OCCc1cc2nn(-c3ccccc3)cc2cn1 | > 100 | > 100 | inactive | – | – | – | – | – | – | – | – | –
Cc1nc(C2CC2)cc2nn(-c3ccccc3)cc12 | 63.5 | 25.9 | inactive | 19.6 | 30.2 | 15.3 | 6.3 | 9 | 45.8 | 63.6 | 34.7 | –

More lines, main results first:

GI50 [15] [µM] | GI50 [16] [µM] | inhibition [19] | SMILES | Activity [9] [%] | Activity [10] [%] | Activity [11] [%] | Activity [12] [%] | Activity [13] [%] | Activity [14] [%] | Activity [17] [%] | Activity [18] [%] | further results
9.8 | 8.3 | inactive | c1ccc(-n2cc3cnc(-c4ccsc4)cc3n2)cc1 | 41.1 | 29.1 | 34.2 | 31.4 | 24.2 | 37.3 | 39.5 | 21.7 | –
11 | 6.3 | inactive | Cc1nc(-c2ccccc2)cc2nn(-c3ccccc3)cc12 | 50.2 | 20.5 | 46.2 | 14.1 | 11.9 | 36.1 | 65.5 | 13.7 | –
17 | 6.9 | inactive | CCCCCc1cc2nn(-c3ccccc3)cc2c(C)n1 | 49.9 | 18.1 | 28.3 | 31.7 | 31.1 | 28.3 | 50.2 | 21.8 | –
4.8 | 3.4 | inactive | c1ccc(-c2cc3nn(-c4ccccc4)cc3cn2)cc1 | 74.7 | 26.2 | 43 | 17 | 14.3 | 5.5 | 56.8 | 19.8 | –
13.3 | 6.7 | inactive | CCCCc1cc2nn(-c3ccccc3)cc2cn1 | 62.3 | 30.3 | 37.7 | 33.7 | 31.1 | 12.8 | 36 | 24.8 | –
11.1 | 8.5 | inactive | CCCCc1cc2nn(-c3ccccc3)cc2c(C)n1 | 41.4 | 24 | 40.8 | 27.5 | 19.3 | 30.5 | 48.5 | 28.2 | –
